Measurements: ChEMBL document CHEMBL3526002, “Tissue distribution and identification of radioactivity components at elimination phase after oral administration of [¹⁴C]CS-1036, an α-amylase inhibitor, to rats” (Drug Metab Dispos, 2013)

How the values were obtained:
Set-up in all cases: dose 5 mg/kg, dosed compound name [14C]CS-1036, route oral
Settings in all cases: in vivo
[1] = tested on: Large intestine; assay: Drug uptake in albino F344/DuCrlCrlj rat large intestine assessed as ng equivalent of CS-1036 at 5 mg/kg, po after 24 hrs by liquid scintillation counting; type: ADME, organism-based
[2] = tested on: Kidney; assay: Drug uptake in albino F344/DuCrlCrlj rat kidney at 5 mg/kg, po after 4 hrs by liquid scintillation counting; type: ADME, organism-based
[3] = tested on: Zone of skin; assay: Drug uptake in albino F344/DuCrlCrlj rat skin at 5 mg/kg, po after 4 hrs by liquid scintillation counting; type: ADME, organism-based
[4] = Drug uptake in albino F344/DuCrlCrlj rat testis at 5 mg/kg, po after 4 hrs by liquid scintillation counting; type: ADME, organism-based
[5] = tested on: Small intestine; assay: Drug uptake in albino F344/DuCrlCrlj rat small intestine at 5 mg/kg, po after 4 hrs by liquid scintillation counting; type: ADME, organism-based
[6] = tested on: Large intestine; assay: Drug uptake in albino F344/DuCrlCrlj rat large intestine at 5 mg/kg, po after 4 hrs by liquid scintillation counting; type: ADME, organism-based
[7] = tested on: Aorta; assay: Drug uptake in albino F344/DuCrlCrlj rat aorta at 5 mg/kg, po after 8 hrs by liquid scintillation counting; type: ADME, organism-based
[8] = tested on: Cerebrum; assay: Drug uptake in albino F344/DuCrlCrlj rat cerebrum at 5 mg/kg, po after 24 hrs by liquid scintillation counting; type: ADME, organism-based
Method in brief: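 Single oral [14C]CS-1036 at 5 mg/kg was given to male rats (159–167 g; n = 3). Cerebrum was collected after aortic bleeding at 1, 4, 8, 24, 72, 168 or 336 h, weighed, and homogenized in 2 volumes of saline. A 0.5 ml aliquot was solubilized in Soluene-350 and counted by LSC with external-standard correction. Results are in ng equivalent/g tissue from specific activity and sample weight.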

[9] = tested on: Large intestine; assay: Drug uptake in albino F344/DuCrlCrlj rat large intestine at 5 mg/kg, po after 336 hrs by liquid scintillation counting; type: ADME, organism-based
[10] = Drug uptake in albino F344/DuCrlCrlj rat urinary bladder at 5 mg/kg, po after 336 hrs by liquid scintillation counting; type: ADME, organism-based
[11] = tested on: Blood; assay: Drug uptake in albino F344/DuCrlCrlj rat blood assessed as ng equivalent of CS-1036 at 5 mg/kg, po after 1 hr by liquid scintillation counting; type: ADME, organism-based
Method in brief: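 Male F344/DuCrlCrlj rats (159–167 g; n = 3 per time point) received a single oral dose of [14C]CS-1036 at 5 mg/kg. Blood was taken from the abdominal aorta at 1, 4, 8, 24, 72, 168 and 336 h. Radioactivity was counted by LSC with external-standard efficiency correction. Results were converted to ng equivalent of CS-1036/ml using specific activity and sample volume, and reported as mean + S.D.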

[12] = tested on: Harderian gland; assay: Drug uptake in albino F344/DuCrlCrlj rat harderian gland assessed as ng equivalent of CS-1036 at 5 mg/kg, po after 1 hr by liquid scintillation counting; type: ADME, organism-based
[13] = Drug uptake in albino F344/DuCrlCrlj rat eyeball assessed as ng equivalent of CS-1036 at 5 mg/kg, po after 4 hrs by liquid scintillation counting; type: ADME, organism-based
[14] = Drug uptake in albino F344/DuCrlCrlj rat eyeball assessed as ng equivalent of CS-1036 at 5 mg/kg, po after 72 hrs by liquid scintillation counting; type: ADME, organism-based
[15] = Drug uptake in albino F344/DuCrlCrlj rat thyroid gland assessed as ng equivalent of CS-1036 at 5 mg/kg, po after 72 hrs by liquid scintillation counting; type: ADME, organism-based
[16] = Drug uptake in albino F344/DuCrlCrlj rat mandibular gland assessed as ng equivalent of CS-1036 at 5 mg/kg, po after 4 hrs by liquid scintillation counting; type: ADME, organism-based
[17] = tested on: Stomach; assay: Drug uptake in albino F344/DuCrlCrlj rat stomach assessed as ng equivalent of CS-1036 at 5 mg/kg, po after 72 hrs by liquid scintillation counting; type: ADME, organism-based
[18] = tested on: Small intestine; assay: Drug uptake in albino F344/DuCrlCrlj rat small intestine assessed as ng equivalent of CS-1036 at 5 mg/kg, po after 336 hrs by liquid scintillation counting; type: ADME, organism-based
[19] = tested on: Small intestine; assay: Drug uptake in albino F344/DuCrlCrlj rat small intestine assessed as ng equivalent of CS-1036 at 5 mg/kg, po after 72 hrs by liquid scintillation counting; type: ADME, organism-based
[20] = Drug uptake in albino F344/DuCrlCrlj rat thyroid gland at 5 mg/kg, po after 72 hrs by liquid scintillation counting; type: ADME, organism-based
[21] = Drug uptake in albino F344/DuCrlCrlj rat testis assessed as ng equivalent of CS-1036 at 5 mg/kg, po after 4 hrs by liquid scintillation counting; type: ADME, organism-based
[22] = Drug uptake in albino F344/DuCrlCrlj rat fat assessed as ng equivalent of CS-1036 at 5 mg/kg, po after 8 hrs by liquid scintillation counting; type: ADME, organism-based, Adipose tissue
Method in brief: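 Male F344/DuCrlCrlj rats (bought at 7 weeks, acclimatized 5–6 days; 159–167 g; n = 3 per time point) received a single oral dose of [14C]CS-1036 at 5 mg/kg. White adipose tissue was collected after abdominal aortic bleeding at 1, 4, 8, 24, 72, 168 or 336 h. Samples were counted by LSC with external-standard efficiency correction. Results were converted to ng equivalents per g from specific activity and sample weight.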

[23] = Drug uptake in albino F344/DuCrlCrlj rat bone marrow assessed as ng equivalent of CS-1036 at 5 mg/kg, po after 168 hrs by liquid scintillation counting; type: ADME, organism-based
[24] = tested on: Large intestine; assay: Drug uptake in albino F344/DuCrlCrlj rat large intestine assessed as ng equivalent of CS-1036 at 5 mg/kg, po after 168 hrs by liquid scintillation counting; type: ADME, organism-based
[25] = Drug uptake in albino F344/DuCrlCrlj rat mandibular gland at 5 mg/kg, po after 1 hr by liquid scintillation counting; type: ADME, organism-based
[26] = tested on: Lung; assay: Drug uptake in albino F344/DuCrlCrlj rat lung assessed as ng equivalent of CS-1036 at 5 mg/kg, po after 336 hrs by liquid scintillation counting; type: ADME, organism-based
[27] = tested on: Pancreas; assay: Drug uptake in albino F344/DuCrlCrlj rat pancreas assessed as ng equivalent of CS-1036 at 5 mg/kg, po after 336 hrs by liquid scintillation counting; type: ADME, organism-based
[28] = tested on: Small intestine; assay: Drug uptake in albino F344/DuCrlCrlj rat small intestine assessed as ng equivalent of CS-1036 at 5 mg/kg, po after 8 hrs by liquid scintillation counting; type: ADME, organism-based
[29] = Drug uptake in albino F344/DuCrlCrlj rat brown fat at 5 mg/kg, po after 336 hrs by liquid scintillation counting; type: ADME, organism-based, Brown adipose tissue
[30] = Drug uptake in albino F344/DuCrlCrlj rat testis at 5 mg/kg, po after 336 hrs by liquid scintillation counting; type: ADME, organism-based
[31] = tested on: Liver; assay: Drug uptake in albino F344/DuCrlCrlj rat liver assessed as ng equivalent of CS-1036 at 5 mg/kg, po after 24 hrs by liquid scintillation counting; type: ADME, organism-based
[32] = tested on: Spleen; assay: Drug uptake in albino F344/DuCrlCrlj rat spleen assessed as ng equivalent of CS-1036 at 5 mg/kg, po after 24 hrs by liquid scintillation counting; type: ADME, organism-based

For `C[C@H]1O[C@@H](O[C@H]2[C@H](O)[C@@H](O)[C@@H](O[14C@H]3[14C@H](O)[14CH2]N[14C@@H]3[14CH2]O)O[C@@H]2CO)[C@H](O)[C@@H](O)[C@@H]1O`, the Radiolabel recovery [1] was 138 ngequiv/g, the Radiolabel recovery [2] was 383 ngequiv/g and the Radiolabel recovery [3] was 33 ngequiv/g. It also gave a Radiolabel recovery [4] of 22.3 ngequiv/g, a Radiolabel recovery [5] of 965 ngequiv/g and a Radiolabel recovery [6] of 5930 ngequiv/g. It also gave a Radiolabel recovery [7] of 57.3 ngequiv/g, a Radiolabel recovery [8] of 19.3 ngequiv/g and a Radiolabel recovery [9] of 9.86 ngequiv/g. It also gave a Radiolabel recovery [10] of 11.7 ngequiv/g, a Radiolabel recovery [11] of 9.5 ngequiv/ml and a Radiolabel recovery [12] of 4.3 ngequiv/g. For the same compound, the Radiolabel recovery [13] was 4.8 ngequiv/g, the Radiolabel recovery [14] was 1.72 ngequiv/g and the Radiolabel recovery [15] was 42.7 ngequiv/g. It also gave a Radiolabel recovery [16] of 9.2 ngequiv/g, a Radiolabel recovery [17] of 21.8 ngequiv/g and a Radiolabel recovery [18] of 1.92 ngequiv/g. For the same compound, the Radiolabel recovery [19] was 16.2 ngequiv/g, the Radiolabel recovery [20] was 99.1 ngequiv/g and the Radiolabel recovery [21] was 5.3 ngequiv/g. It also gave a Radiolabel recovery [22] of 4.6 ngequiv/g, a Radiolabel recovery [23] of 23 ngequiv/g and a Radiolabel recovery [24] of 19 ngequiv/g. The Radiolabel recovery [25] was 43.4 ngequiv/g, the Radiolabel recovery [26] was 3.93 ngequiv/g and the Radiolabel recovery [27] was 11.2 ngequiv/g. The Radiolabel recovery [28] was 36 ngequiv/g, the Radiolabel recovery [29] was 54.3 ngequiv/g and the Radiolabel recovery [30] was 6.02 ngequiv/g. For the same compound, the Radiolabel recovery [31] was 37 ngequiv/g and the Radiolabel recovery [32] was 10.4 ngequiv/g.
